In ChEMBL document CHEMBL1250448, “Inhibitor hijacking of Akt activation” (Nat Chem Biol, 2009):

How the values were obtained:
[1] = biological target: T1, G protein-coupled receptor kinase 3 (Homo sapiens) (UniProt P35626); test: Inhibition of ADRBK2 at 1 uM in presence of 10 uM ATP by Select Screen kinase assay relative to untreated control
T1 sequence (whole entry): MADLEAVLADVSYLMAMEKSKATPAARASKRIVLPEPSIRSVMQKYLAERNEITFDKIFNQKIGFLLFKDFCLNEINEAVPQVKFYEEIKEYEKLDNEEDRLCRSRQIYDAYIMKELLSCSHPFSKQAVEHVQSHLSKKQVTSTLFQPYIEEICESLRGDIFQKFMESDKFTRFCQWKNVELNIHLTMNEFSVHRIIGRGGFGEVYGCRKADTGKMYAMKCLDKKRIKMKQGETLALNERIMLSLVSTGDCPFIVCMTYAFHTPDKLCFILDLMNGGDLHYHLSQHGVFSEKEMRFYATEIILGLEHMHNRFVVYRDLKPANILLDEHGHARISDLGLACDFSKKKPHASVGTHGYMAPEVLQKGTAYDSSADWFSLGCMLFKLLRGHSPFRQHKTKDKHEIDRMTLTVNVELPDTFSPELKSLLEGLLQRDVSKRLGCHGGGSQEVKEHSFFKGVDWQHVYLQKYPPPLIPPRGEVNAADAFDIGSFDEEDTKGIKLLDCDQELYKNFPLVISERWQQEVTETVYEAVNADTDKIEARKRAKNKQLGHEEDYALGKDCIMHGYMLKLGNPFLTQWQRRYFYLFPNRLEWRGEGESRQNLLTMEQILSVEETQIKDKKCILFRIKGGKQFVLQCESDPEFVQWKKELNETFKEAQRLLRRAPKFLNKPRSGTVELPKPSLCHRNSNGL
Outline: (§1)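 Single-point screen at 1 μM against a panel of 220 purified kinases, run by Invitrogen staff as a SelectScreen profiling service. Read-out is percent inhibition of kinase activity.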

[2] = biological target: BDNF/NT-3 growth factors receptor (Homo sapiens) (UniProt Q16620); test: Inhibition of NTRK2 at 1 uM in presence of 10 uM ATP by Select Screen kinase assay relative to untreated control
BDNF/NT-3 growth factors receptor (Homo sapiens), sequence (Q16620 32-822 limits assumed): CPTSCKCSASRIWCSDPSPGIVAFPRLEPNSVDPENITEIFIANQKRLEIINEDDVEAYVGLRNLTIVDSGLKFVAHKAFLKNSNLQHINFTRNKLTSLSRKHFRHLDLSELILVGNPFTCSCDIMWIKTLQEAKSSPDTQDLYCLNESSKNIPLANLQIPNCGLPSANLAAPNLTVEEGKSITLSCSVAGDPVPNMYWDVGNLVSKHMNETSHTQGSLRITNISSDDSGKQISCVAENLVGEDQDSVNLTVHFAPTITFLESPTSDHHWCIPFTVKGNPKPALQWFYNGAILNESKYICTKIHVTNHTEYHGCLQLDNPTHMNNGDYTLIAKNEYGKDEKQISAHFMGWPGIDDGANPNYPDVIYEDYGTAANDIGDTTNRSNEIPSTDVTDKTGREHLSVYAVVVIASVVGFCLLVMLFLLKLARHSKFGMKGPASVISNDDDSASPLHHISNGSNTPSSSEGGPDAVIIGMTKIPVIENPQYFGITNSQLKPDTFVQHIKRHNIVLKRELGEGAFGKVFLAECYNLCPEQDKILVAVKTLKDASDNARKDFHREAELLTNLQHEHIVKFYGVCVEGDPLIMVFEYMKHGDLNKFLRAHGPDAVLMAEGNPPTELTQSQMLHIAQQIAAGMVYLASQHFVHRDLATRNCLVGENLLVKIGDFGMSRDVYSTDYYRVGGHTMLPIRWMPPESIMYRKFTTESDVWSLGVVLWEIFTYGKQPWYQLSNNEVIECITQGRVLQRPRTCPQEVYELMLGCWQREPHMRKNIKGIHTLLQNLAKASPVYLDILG
Outline: (§2)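 Commercial SelectScreen profiling panel of 220 purified kinases. Each kinase was tested at a single inhibitor concentration of 1 μM, and activity was expressed as percent inhibition.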

[3] = biological target: Tyrosine-protein kinase Fgr (Homo sapiens) (UniProt P09769); test: Inhibition of FGR at 1 uM in presence of 10 uM ATP by Select Screen kinase assay relative to untreated control
Tyrosine-protein kinase Fgr (Homo sapiens), sequence (P09769 2-529 limits assumed): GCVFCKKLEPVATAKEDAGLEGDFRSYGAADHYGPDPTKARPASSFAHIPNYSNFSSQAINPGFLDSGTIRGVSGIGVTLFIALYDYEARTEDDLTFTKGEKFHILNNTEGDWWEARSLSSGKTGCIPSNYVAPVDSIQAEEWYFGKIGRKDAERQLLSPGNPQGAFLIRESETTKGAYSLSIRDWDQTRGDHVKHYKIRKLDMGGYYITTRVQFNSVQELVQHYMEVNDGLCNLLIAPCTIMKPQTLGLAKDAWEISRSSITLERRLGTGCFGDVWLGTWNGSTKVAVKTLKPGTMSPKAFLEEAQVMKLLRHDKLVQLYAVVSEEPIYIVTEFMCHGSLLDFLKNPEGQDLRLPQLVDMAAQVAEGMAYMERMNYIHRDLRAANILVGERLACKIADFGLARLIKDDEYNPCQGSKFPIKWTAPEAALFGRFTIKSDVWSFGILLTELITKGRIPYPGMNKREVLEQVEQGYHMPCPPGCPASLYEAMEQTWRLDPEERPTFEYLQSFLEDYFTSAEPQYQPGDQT
Outline: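 Single-concentration profiling at 1 μM against a panel of 220 purified kinases, run as an outsourced SelectScreen kinase profiling service. Activity is expressed as percent inhibition.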

[4] = biological target: Fibroblast growth factor receptor 1 (Homo sapiens) (UniProt P11362); test: Inhibition of FGFR1 at 1 uM in presence of 10 uM ATP by Select Screen kinase assay relative to untreated control; outline: as §1
Fibroblast growth factor receptor 1 (Homo sapiens), sequence (P11362 22-822 limits assumed): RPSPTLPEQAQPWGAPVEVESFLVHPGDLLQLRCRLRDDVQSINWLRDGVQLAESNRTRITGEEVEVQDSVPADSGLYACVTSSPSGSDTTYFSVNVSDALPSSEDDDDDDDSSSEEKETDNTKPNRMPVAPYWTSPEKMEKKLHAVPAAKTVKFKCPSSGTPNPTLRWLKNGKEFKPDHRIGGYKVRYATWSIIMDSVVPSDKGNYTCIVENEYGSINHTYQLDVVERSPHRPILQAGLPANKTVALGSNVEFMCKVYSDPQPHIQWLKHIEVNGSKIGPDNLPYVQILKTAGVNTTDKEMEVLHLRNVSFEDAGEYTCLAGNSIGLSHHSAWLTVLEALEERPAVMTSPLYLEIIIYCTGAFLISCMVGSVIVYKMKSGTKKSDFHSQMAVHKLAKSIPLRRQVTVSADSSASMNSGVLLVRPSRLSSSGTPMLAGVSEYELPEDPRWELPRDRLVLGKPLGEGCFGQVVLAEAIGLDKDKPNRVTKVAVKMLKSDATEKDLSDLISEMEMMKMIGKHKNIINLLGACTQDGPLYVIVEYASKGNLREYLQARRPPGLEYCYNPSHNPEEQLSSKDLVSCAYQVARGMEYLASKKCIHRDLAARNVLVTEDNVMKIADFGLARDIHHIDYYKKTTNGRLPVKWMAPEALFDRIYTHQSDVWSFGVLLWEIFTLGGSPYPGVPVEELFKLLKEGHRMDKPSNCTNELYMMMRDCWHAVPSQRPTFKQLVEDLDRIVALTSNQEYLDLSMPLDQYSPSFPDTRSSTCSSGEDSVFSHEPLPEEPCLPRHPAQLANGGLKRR

[5] = biological target: T2, Tyrosine-protein kinase receptor TYRO3 (Homo sapiens) (UniProt Q06418); test: Inhibition of TYRO3 at 1 uM in presence of 10 uM ATP by Select Screen kinase assay relative to untreated control; outline: as §2
T2 sequence (whole entry): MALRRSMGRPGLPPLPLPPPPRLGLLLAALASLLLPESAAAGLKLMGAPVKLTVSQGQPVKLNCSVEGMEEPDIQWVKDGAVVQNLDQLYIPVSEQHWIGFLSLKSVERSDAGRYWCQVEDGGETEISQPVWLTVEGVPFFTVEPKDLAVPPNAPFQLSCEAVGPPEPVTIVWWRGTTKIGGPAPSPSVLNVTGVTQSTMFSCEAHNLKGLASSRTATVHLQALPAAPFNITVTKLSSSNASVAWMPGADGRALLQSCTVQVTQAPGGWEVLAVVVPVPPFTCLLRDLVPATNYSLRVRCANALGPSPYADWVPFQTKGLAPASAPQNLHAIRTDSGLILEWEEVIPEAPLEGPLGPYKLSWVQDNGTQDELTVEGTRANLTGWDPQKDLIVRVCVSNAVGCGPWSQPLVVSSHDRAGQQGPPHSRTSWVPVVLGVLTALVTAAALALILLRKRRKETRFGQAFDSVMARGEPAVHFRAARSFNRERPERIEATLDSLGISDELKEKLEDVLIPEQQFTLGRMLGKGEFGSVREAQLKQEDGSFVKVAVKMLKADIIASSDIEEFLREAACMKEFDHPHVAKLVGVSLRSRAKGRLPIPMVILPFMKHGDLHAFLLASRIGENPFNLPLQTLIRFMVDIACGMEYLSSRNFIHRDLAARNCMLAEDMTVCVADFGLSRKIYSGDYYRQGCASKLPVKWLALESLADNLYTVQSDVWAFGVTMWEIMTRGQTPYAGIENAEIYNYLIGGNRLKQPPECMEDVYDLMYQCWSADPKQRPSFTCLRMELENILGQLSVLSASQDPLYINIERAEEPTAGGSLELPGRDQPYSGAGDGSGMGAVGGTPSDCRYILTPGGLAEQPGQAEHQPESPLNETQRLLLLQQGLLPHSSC

[6] = biological target: SRSF protein kinase 2 (Homo sapiens) (UniProt P78362); test: Inhibition of SRPK2 at 1 uM in presence of 10 uM ATP by Select Screen kinase assay relative to untreated control; outline: as §2
SRSF protein kinase 2 (Homo sapiens), sequence (P78362 whole entry, looked up): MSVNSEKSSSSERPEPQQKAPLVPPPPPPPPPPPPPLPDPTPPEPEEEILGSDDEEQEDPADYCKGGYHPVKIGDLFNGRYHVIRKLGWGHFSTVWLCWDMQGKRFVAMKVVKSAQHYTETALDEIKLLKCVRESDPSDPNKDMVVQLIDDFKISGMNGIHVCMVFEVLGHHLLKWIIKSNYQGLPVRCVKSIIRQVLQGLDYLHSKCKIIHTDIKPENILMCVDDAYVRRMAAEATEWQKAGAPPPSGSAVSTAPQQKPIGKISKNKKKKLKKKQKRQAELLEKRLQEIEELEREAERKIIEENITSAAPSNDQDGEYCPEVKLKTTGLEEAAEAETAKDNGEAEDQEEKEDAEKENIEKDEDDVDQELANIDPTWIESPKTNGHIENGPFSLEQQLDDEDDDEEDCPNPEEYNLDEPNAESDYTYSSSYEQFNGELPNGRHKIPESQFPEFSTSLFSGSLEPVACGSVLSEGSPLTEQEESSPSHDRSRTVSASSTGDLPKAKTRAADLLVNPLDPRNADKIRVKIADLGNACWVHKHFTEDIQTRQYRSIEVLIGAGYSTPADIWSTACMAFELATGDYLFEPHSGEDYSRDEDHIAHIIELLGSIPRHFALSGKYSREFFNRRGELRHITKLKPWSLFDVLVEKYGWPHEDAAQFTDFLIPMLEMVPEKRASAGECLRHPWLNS

[7] = biological target: Platelet-derived growth factor receptor alpha (Homo sapiens) (UniProt P16234); test: Inhibition of PDGFRalpha at 1 uM in presence of 100 uM ATP by Select Screen kinase assay relative to untreated control; outline: as §2
Platelet-derived growth factor receptor alpha (Homo sapiens), sequence (P16234 whole entry): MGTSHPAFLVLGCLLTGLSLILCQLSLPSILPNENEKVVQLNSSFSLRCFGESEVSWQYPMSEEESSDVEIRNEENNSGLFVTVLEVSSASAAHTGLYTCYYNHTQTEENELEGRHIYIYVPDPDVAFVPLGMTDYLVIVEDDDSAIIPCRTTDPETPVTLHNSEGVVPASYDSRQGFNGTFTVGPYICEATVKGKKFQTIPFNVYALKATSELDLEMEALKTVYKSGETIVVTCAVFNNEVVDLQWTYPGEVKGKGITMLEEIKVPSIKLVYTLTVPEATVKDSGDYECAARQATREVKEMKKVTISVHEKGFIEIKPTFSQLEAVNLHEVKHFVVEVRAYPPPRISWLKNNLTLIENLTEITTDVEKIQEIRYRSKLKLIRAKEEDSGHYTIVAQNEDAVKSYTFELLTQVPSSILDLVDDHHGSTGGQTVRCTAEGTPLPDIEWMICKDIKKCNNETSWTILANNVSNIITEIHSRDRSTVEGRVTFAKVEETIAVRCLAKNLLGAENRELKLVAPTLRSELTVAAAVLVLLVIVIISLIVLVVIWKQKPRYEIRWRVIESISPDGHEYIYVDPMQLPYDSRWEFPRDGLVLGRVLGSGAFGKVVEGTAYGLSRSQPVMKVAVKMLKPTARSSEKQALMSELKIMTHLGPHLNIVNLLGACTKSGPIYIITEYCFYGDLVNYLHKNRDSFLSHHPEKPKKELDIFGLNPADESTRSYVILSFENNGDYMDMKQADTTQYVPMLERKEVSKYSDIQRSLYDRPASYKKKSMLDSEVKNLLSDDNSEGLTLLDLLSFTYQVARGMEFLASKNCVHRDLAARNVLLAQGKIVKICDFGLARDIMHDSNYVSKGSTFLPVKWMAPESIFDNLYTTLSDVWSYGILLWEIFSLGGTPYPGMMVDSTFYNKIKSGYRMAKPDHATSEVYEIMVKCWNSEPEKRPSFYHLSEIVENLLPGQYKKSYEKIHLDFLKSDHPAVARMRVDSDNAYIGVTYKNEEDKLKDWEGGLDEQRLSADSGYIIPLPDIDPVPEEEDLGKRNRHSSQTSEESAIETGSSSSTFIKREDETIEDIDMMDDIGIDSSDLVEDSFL

inhibition [1] [%] | inhibition [2] [%] | inhibition [3] [%] | inhibition [4] [%] | inhibition [5] [%] | inhibition [6] [%] | inhibition [7] [%] | Compound
10 | 74 | 29 | 46 | 42 | 5 | 93 | O=C(NCCCNc1nc(Nc2cccc(NC(=O)N3CCCC3)c2)ncc1I)c1cccs1
8 | 11 | 8 | 14 | 37 | 4 | 3 | COc1ccccc1N1CCN(c2ncnc3[nH]nc(Br)c23)CC1

Compound | inhibition [1] [%] | inhibition [2] [%] | inhibition [3] [%] | inhibition [4] [%] | inhibition [5] [%] | inhibition [6] [%] | inhibition [7] [%]
Cc1n[nH]c2ccc(-c3cncc(OC[C@@H](N)Cc4c[nH]c5ccccc45)c3)cc12 | 1 | 12 | 36 | 14 | 14 | 39 | 1
